Data published in article PMC7266109 (Drug Design, Development and Therapy, 2020).
Where two headings read alike, the source gives them in different places.

Format: in vitro ADME, rat
In short: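 Spiked rat plasma held under storage and analysis conditions, then quantified by UPLC-MS/MS. Work-up: IS (working solution 100 ng/mL) added, protein precipitation with acetonitrile (3 volumes), vortex 1 min, centrifugation 13,000 g for 10 min at 4°C, supernatant injected. Separation: BEH C18 column at 40°C, acetonitrile/0.1% formic acid gradient at 0.40 mL/min, 3.0 min run.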

Stability in rat plasma samples (at room temperature for at least 24 h): stable | Stability in rat plasma samples (at −20°C for at least 31 days): stable | Stability in rat plasma samples (in the auto-sampler (10°C) for at least four hours): stable | Stability in rat plasma samples (three complete freeze (−20°C)/thaw (RT) cycles): stable
Compound: CCc1nc(C(N)=O)c(Nc2ccc(N3CCC(N4CCN(C)CC4)CC3)c(OC)c2)nc1NC1CCOCC1 [Gilteritinib]
